From ChEMBL document CHEMBL1138802, “New water-soluble sulfonylphosphoramidic acid derivatives of the COX-2 selective inhibitor cimicoxib. A novel approach to sulfonamide prodrugs” (J Med Chem, 2004) come the findings set out here.

The target of data set [1] is T1, Prostaglandin G/H synthase 2 (Rattus norvegicus) (UniProt P35355).
T1 sequence (whole entry): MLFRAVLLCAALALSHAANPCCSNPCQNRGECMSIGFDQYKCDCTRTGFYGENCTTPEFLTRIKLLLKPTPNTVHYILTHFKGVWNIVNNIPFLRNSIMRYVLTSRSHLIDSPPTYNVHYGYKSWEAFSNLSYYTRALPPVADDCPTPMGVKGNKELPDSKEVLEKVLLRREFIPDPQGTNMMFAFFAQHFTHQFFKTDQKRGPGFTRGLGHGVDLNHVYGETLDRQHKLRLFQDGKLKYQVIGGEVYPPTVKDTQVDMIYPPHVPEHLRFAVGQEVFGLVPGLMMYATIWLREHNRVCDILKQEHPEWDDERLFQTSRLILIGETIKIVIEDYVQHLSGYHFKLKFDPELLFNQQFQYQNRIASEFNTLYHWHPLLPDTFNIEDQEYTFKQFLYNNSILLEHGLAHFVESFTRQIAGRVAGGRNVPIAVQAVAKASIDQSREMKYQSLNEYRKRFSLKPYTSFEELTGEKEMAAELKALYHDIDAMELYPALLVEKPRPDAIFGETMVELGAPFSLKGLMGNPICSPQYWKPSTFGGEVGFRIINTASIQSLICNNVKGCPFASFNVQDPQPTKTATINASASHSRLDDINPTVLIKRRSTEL
Kind of data set: Percentage inhibition of rat carrageenan-induced paw edema after iv administration at 3 mg/kg. The data set is classed as functional, organism-based. Further details: dose 3 mg/kg. Put shortly: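 Male Sprague–Dawley rats (150–175 g) were dosed iv at 3 mg/kg in PBS (1 mL/kg) 10 min before intraplantar injection of 0.1 mL 1% λ-carrageenan into the hindpaw. Paw volume was measured by water-displacement plethysmometry before and 1, 2, 3 and 4 h after treatment. % inhibition was calculated from the AUC of treated versus control animals.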

The nature of data set [2]: Area under curve after i.v. administration of 1 mg/kg to Dogs. Further details: dose 1 mg/kg, route intravenous. It counts as ADME, organism-based, Canis lupus familiaris. As to conditions: dog, in vivo, iv. Put shortly:
(§1)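 Dogs received the water-soluble phosphoramidic acid prodrug iv at 1 mg/kg as a solution. Parameters (t1/2, AUC/dose in ng h/mL, Cl in mL/h/kg, Vd in mL/kg) were derived from plasma levels of the released parent sulfonamide and reported as mean ± deviation.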

The nature of data set [3]: Half life after i.v. administration of 2 mg/kg to Dogs. The data set is classed as ADME, organism-based, Canis lupus familiaris. Further details: dose 2 mg/kg, route intravenous. As to conditions: dog, in vivo, iv. Put shortly: (§2)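 Dogs received the parent sulfonamide iv at 2 mg/kg as a suspension. Parameters (t1/2, AUC/dose in ng h/mL, Cl in mL/h/kg, Vd in mL/kg) were derived from its plasma levels and reported as mean ± deviation.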

Data set [4] can be described thus: Clearance after i.v. administration of 1 mg/kg to Dogs. The data set is classed as ADME, organism-based, Canis lupus familiaris. Further details: dose 1 mg/kg, route intravenous. As to conditions: dog, in vivo, iv. Put shortly: as §1
A short description of data set [5]: Volume of distribution after i.v. administration of 1 mg/kg to Dogs. The data set is classed as ADME, organism-based, Canis lupus familiaris. As to conditions: dog, in vivo, iv. Also on record: dose 1 mg/kg, route intravenous. Put shortly:
as §1

A short description of data set [6]: Clearance after i.v. administration of 2 mg/kg to Dogs. The data set is classed as ADME, organism-based, Canis lupus familiaris. Further details: dose 2 mg/kg, route intravenous. As to conditions: dog, in vivo, iv. In a few lines:
as §2

Data set [7] is described as follows: Area under curve after i.v. administration of 2 mg/kg to Dogs. As to conditions: dog, in vivo, iv. Also on record: dose 2 mg/kg, route intravenous. It counts as ADME, organism-based, Canis lupus familiaris. Put shortly: as §2
The nature of data set [8]: Volume of distribution after i.v. administration of 2 mg/kg to Dogs. The data set is classed as ADME, organism-based, Canis lupus familiaris. Further details: dose 2 mg/kg, route intravenous. As to conditions: dog, in vivo, iv. Put shortly: as §2

The molecule `COc1ccc(-c2c(Cl)ncn2-c2ccc(S(=O)(=O)NP(=O)(O)O)cc2)cc1F` returned an inhibition in data set [1] of 34.8%. Moreover, the AUC/dose in data set [2] was 3641.1 ng·h/mL. Further, the half-life in data set [3] is 4.9 h. The same molecule had a clearance in data set [4] of 4.55 mL/min/kg. This molecule yielded a volume of distribution (Vd) in data set [5] of 1.86 L/kg.
For `COc1ccc(-c2c(Cl)ncn2-c2ccc(S(N)(=O)=O)cc2)cc1F` [CIMICOXIB], in data set [6], the clearance was 4.87 mL/min/kg. The same molecule displayed an inhibition in data set [1] of 34.8%. The molecule also had an AUC/dose in data set [7] of 3253.4 ng·h/mL. The molecule further gave a half-life in data set [3] of 5 h. Besides, the Vd in data set [8] was 2.12 L/kg.
For `CCC(=O)NS(=O)(=O)c1ccc(-c2c(-c3ccccc3)noc2C)cc1`, in data set [1], the inhibition stood at 32.6%.
